# Test results taken from ChEMBL document CHEMBL4190262, “Tuning of β-glucosidase and α-galactosidase inhibition by generation and in situ screening of a library of pyrrolidine-triazole hybrid molecules” (Eur J Med Chem, 2017).
# Calls of active or inactive are those of the source. The rule behind the calls is not given here.
# How the values were obtained:
# Cornu aspersum = assay: Inhibition of snail beta-mannosidase at 1 mM using p-nitrophenyl glycopyranoside preincubated for 5 mins followed by substrate addition measured after 20 mins by visible absorption spectroscopic method relative to control
# Summary of the method: (§1)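 Test compound at 1 mM in well. Mix: 0.01–0.5 units/mL enzyme plus 10 mM p-nitrophenyl glycopyranoside (aqueous solution), buffered to the enzyme's optimal pH. Enzyme and inhibitor preincubated 5 min at rt. Substrate then added and incubated 20 min at 37 °C. Stopped with sodium borate (pH 9.8). p-Nitrophenolate read at 405 nm. Duplicates averaged.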
# Saccharomyces cerevisiae = assay: Inhibition of yeast alpha glucosidase at 1 mM using p-nitrophenyl glycopyranoside preincubated for 5 mins followed by substrate addition measured after 20 mins by visible absorption spectroscopic method relative to control; summary of the method: as §1
# [1] = target: T1, Alpha-mannosidase (Canavalia ensiformis) (UniProt C0HJB3); assay: Inhibition of jack bean alpha-mannosidase at 1 mM using p-nitrophenyl glycopyranoside preincubated for 5 mins followed by substrate addition measured after 20 mins by visible absorption spectroscopic method relative to control; summary of the method: as §1
# T1 sequence (whole entry): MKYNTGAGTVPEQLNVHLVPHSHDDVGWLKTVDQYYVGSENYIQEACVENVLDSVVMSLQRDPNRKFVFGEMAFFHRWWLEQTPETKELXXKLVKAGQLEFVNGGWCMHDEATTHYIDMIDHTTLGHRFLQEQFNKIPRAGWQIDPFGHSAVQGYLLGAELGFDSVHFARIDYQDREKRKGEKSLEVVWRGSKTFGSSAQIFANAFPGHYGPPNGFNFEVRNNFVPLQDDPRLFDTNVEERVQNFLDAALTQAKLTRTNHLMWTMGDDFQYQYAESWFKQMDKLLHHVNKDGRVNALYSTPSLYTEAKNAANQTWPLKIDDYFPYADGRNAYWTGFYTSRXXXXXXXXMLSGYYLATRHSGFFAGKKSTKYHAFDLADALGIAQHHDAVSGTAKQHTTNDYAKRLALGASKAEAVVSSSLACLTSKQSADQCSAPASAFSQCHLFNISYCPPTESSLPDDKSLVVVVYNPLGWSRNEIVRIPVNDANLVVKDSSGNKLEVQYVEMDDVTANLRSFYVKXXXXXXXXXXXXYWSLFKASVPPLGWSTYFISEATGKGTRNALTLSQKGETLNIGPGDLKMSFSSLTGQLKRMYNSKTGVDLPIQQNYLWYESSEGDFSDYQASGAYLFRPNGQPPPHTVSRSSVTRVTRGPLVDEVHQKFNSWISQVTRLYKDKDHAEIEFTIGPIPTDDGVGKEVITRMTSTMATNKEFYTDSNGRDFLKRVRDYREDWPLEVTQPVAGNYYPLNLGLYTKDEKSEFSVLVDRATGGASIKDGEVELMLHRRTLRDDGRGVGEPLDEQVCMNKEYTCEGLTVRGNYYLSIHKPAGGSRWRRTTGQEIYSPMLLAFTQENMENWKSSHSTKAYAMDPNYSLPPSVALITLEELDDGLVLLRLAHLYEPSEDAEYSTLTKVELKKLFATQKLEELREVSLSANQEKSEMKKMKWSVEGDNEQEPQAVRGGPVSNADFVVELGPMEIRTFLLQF
# Canavalia ensiformis = assay: Inhibition of jack bean beta-N-acetylglucosaminidase at 1 mM using p-nitrophenyl glycopyranoside preincubated for 5 mins followed by substrate addition measured after 20 mins by visible absorption spectroscopic method relative to control; summary of the method: as §1
# Beta-galactosidase = target: T2, Beta-galactosidase (Bos taurus, UniProt Q58D55); assay: Inhibition of bovine liver beta-galactosidase using p-nitrophenyl glycopyranoside preincubated for 5 mins followed by substrate addition measured after 20 mins by visible absorption spectroscopic method
# T2 sequence (Q58D55 whole entry): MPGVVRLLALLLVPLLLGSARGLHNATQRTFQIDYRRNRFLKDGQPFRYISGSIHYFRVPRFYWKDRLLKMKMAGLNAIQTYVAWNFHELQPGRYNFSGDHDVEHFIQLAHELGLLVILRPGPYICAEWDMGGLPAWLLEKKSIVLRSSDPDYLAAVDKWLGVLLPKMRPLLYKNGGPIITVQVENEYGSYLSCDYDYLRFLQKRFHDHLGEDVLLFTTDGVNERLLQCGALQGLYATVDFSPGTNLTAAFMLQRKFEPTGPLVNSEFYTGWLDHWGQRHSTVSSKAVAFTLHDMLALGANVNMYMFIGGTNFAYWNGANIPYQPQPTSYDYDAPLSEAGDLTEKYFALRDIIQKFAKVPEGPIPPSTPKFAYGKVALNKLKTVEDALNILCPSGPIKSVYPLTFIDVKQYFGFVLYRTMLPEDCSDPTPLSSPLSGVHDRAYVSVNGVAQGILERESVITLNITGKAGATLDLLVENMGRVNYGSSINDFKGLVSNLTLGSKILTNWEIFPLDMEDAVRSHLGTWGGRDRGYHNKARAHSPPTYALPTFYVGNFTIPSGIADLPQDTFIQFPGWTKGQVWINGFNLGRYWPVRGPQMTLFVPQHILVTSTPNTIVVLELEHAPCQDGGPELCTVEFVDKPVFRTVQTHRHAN
# Summary of the method: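 IC50 determined only for compounds giving ≥80% inhibition at 1 mM, read from plots of % inhibition versus inhibitor concentration. p-Nitrophenyl glycopyranoside substrate (10 mM solution) at the enzyme's optimal pH, with 0.01–0.5 units/mL enzyme. 5 min rt preincubation with enzyme, then 20 min at 37 °C. Borate stop (pH 9.8), absorbance at 405 nm. Duplicates averaged.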
# Bos taurus = species on record: Bos taurus; assay: Inhibition of bovine kidney alpha-L-fucosidase at 1 mM using p-nitrophenyl glycopyranoside preincubated for 5 mins followed by substrate addition measured after 20 mins by visible absorption spectroscopic method relative to control; summary of the method: as §1
# Prunus dulcis = assay: Inhibition of almond beta-glucosidase at 1 mM using p-nitrophenyl glycopyranoside preincubated for 5 mins followed by substrate addition measured after 20 mins by visible absorption spectroscopic method relative to control; summary of the method: as §1
inhibition (Cornu aspersum),inhibition (Saccharomyces cerevisiae),inhibition [1],inhibition (Canavalia ensiformis),IC50 (Beta-galactosidase) [µM],inhibition (Bos taurus) [%],inhibition (Prunus dulcis) [%],Structure (SMILES)
inactive,inactive,inactive,inactive,458,40,97,O[C@@H]1[C@H](O)CN[C@H]1Cn1cc(-c2ccccc2)nn1
inactive,inactive,inactive,inactive,173,17,< 53,O[C@@H]1[C@H](O)CN[C@@H]1Cn1cc(-c2ccccc2)nn1
